# Measured values: paper PMC6850403 (Clinical Pharmacology in Drug Development, 2019)
# Read-outs that look alike come from different tables or passages of the source.
# Experiments:
# [1] = weakly basic drug; cited from earlier work
# [2] = parenteral formulation, rabbit; cited from earlier work
# [3] = single 100‐mg dose; cited from earlier work
# [4] = cited from earlier work
# [5] = Safety and tolerability evaluation in the absolute bioavailability study; format: in vivo, human
# Method in brief: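 Healthy subjects in a randomized crossover each received a single 100 mg oral tablet and a single 50 mg IV infusion over 1.25 h, fasted. Recorded as AEs: adverse drug reactions, illnesses with onset during study, exacerbation of previous illness, clinically significant physical-examination changes and abnormal objective test findings. Vital signs, ECG and laboratory parameters were monitored.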
# [6] = system: human blood; settings: parenteral formulation, in vitro; cited from earlier work
# [7] = in vitro data and data from the ADME study; cited from earlier work
# [8] = cited from earlier work; remark: listed apart in the source
# [9] = Human mass balance; format: in vivo; settings: urine, po, 100 mg
# [10] = cited from earlier work; remark: listed apart in the source
# [11] = Hepatic extraction estimate, well-stirred model; set-up: species or system human; settings: hepatic blood flow of 87 L/h
# [12] = format: in vivo, human; settings: for clearance: CL; for half-life: t½
# Method in brief: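 Open-label, randomized 2-period, 2-sequence crossover in 12 healthy volunteers, fasted ≥10 h. Single 100 mg oral tablet with water to 240 mL, or 50 mg IV (1 mg/mL over 1.25 h). Plasma sampled 0–96 h and assayed by HPLC-MS/MS (LLOQ 3 ng/mL). Noncompartmental analysis used: CL/F = dose/AUC0‐∞. Log dose-normalized AUCs fitted by linear mixed-effect model; ratios exponentiated with 90% CI.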
# [13] = system: cytochrome P450 (CYP) 3A4/5; settings: preclinical studies; cited from earlier work
# [14] = once daily (QD), patients with advanced myeloid malignancies; cited from earlier work
# [15] = 100 mg oral tablet, single dose, fasted
# [16] = human, plasma, iv, 50 mg, arithmetic mean ± SD, 50 mg IV, single dose, fasted
# [17] = human, plasma, iv, 50 mg, geometric mean (geometric CV, %), 50 mg IV, single dose, fasted
# [18] = human, plasma, po, 100 mg, arithmetic mean ± SD, 100 mg oral tablet, single dose, fasted
molecule,measurement,setting,value
CN1CC[C@@H](NC(=O)Nc2ccc(C#N)cc2)C[C@@H]1c1nc2ccccc2[nH]1 [Glasdegib],"Solubility, pH dependence",[1],decreasing solubility as pH increases
same,Local vascular tissue irritation,[2],did not suggest that glasdegib was the cause of hemolysis in human blood and/or local vascular tissue irritation
same,Effect of proton‐pump inhibitors on glasdegib PK,[3],do not have a clinically relevant effect
same,Impact of disintegration and dissolution on absorption kinetics,[4]; oral solution compared to instant‐release tablet,do not appear to impact the absorption kinetics
same,Geometric mean Cmax,"[4]; single 100‐mg oral dose, 100‐mg maleate immediate release tablet, healthy subjects",775.3 ng/mL
same,AEs reported,[5]; following 50 mg IV administration,No AEs were reported
same,Number of AEs reported,"[5]; following 100 mg oral tablet, 1 mild and 1 moderate, in 2 subjects",2
same,Tolerability,"[5]; single 100‐mg oral and 50‐mg IV doses, healthy subjects",generally safe and well tolerated
same,"Peak ALT elevation, subject with moderate AE","[5]; treatment period 1 day 10, after oral 100 mg",3 × upper limit of normal
same,Hemolysis in human blood,[6],did not suggest that glasdegib was the cause of hemolysis in human blood
same,Plasma to whole blood partitioning,[7],< 1
same,Administered parent dose recovered in the feces,[8],19.5%
same,Contribution of the glucuronidation pathway via UGT1A9 to elimination,[8],only minor
same,Major route of elimination,[8],primarily through CYP3A4 oxidation
same,Mean plasma renal clearance,[8],1.97 L/h
same,dose excreted,[9],≥ 49%
same,Maximum tolerated dose,"[10]; QD, patients with advanced solid tumor",320 mg
same,Tolerability,"[10]; single dose of 320 mg, patients with advanced tumors",well tolerated
same,Hepatic extraction,[11],< 0.3
same,"AUC0‐last(dn), dose normalized geometric mean from the statistical model",[12]; 50 mg IV,96.98 ng·h/mL/mg
same,"AUC0‐∞(dn), dose normalized geometric mean from the statistical model",[12]; 50 mg IV,98.90 ng·h/mL/mg
same,"Intersubject variability in CL, %CV of the geometric mean",[12]; 50 mg IV,38%
same,"t½, arithmetic mean ± SD","[12]; 50 mg IV, single dose, fasted",13.78 ± 2.97 h
same,"AUC0‐last(dn), dose normalized geometric mean from the statistical model",[12]; 100 mg oral tablet,74.88 ng·h/mL/mg
same,"AUC0‐∞(dn), dose normalized geometric mean from the statistical model",[12]; 100 mg oral tablet,76.28 ng·h/mL/mg
same,"Intersubject variability in CL/F, %CV of the geometric mean",[12]; 100 mg oral tablet,38%
same,"CL/F, arithmetic mean ± SD",[12]; [15],13.87 ± 4.51 L/h
same,"CL/F, geometric mean (geometric CV, %)",[12]; [15],13.10 (38) L/h
same,"t½, arithmetic mean ± SD",[12]; [15],14.26 ± 2.45 h
same,"CL/F, arithmetic mean ± SD","[12]; 100 mg oral tablet, single dose, fasted, listed as glasdegib",13.87 L/h
same,Tmax,"[12]; human, plasma, iv, 50 mg",1.27 h
same,AUC,"[12]; human, plasma, iv, 50 mg, AUC0‐last, arithmetic mean ± SD, 50 mg IV, single dose, fasted",5120 ± 2160 ng·h/mL
same,AUC,"[12]; human, plasma, iv, 50 mg, AUC0‐last, geometric mean (geometric CV, %), 50 mg IV, single dose, fasted",4780 ng·h/mL
same,AUC,"[12]; human, plasma, iv, 50 mg, AUC0‐∞, arithmetic mean ± SD, 50 mg IV, single dose, fasted",5220 ± 2210 ng·h/mL
same,AUC,"[12]; human, plasma, iv, 50 mg, AUC0‐∞, geometric mean (geometric CV, %), 50 mg IV, single dose, fasted",4880 ng·h/mL
same,clearance,[12]; [16],181 mL/min
same,clearance,[12]; [17],171 mL/min
same,Cmax,[12]; [16],687 ± 197 ng/mL
same,Cmax,[12]; [17],665 ng/mL
same,half-life,[12]; [16],13.8 h
same,bioavailability,"[12]; human, plasma, oral, Absolute oral bioavailability, arithmetic mean ± SD, arithmetic mean ratios, without logarithmic transformation, of AUC0‐∞(dn) oral to IV",78.5 ± 12.8%
same,Tmax,"[12]; human, plasma, po, 100 mg",1.52 h
same,AUC,"[12]; human, plasma, po, 100 mg, AUC0‐last, arithmetic mean ± SD, 100 mg oral tablet, single dose, fasted",7990 ± 3310 ng·h/mL
same,AUC,"[12]; human, plasma, po, 100 mg, AUC0‐last, geometric mean (geometric CV, %), 100 mg oral tablet, single dose, fasted",7490 ng·h/mL
same,AUC,"[12]; human, plasma, po, 100 mg, AUC0‐∞, arithmetic mean ± SD, 100 mg oral tablet, single dose, fasted",8160 ± 3440 ng·h/mL
same,AUC,"[12]; human, plasma, po, 100 mg, AUC0‐∞, geometric mean (geometric CV, %), 100 mg oral tablet, single dose, fasted",7630 ng·h/mL
same,Cmax,[12]; [18],684 ± 155 ng/mL
same,Cmax,"[12]; human, plasma, po, 100 mg, geometric mean (geometric CV, %), 100 mg oral tablet, single dose, fasted",668 ng/mL
same,half-life,[12]; [18],14.3 h
same,Metabolizing enzyme,[13],primarily metabolized by cytochrome P450 (CYP) 3A4/5
same,Maximum tolerated dose as a single agent,[14],400 mg
[^14C]glasdegib,Mean recovery of radioactivity in urine (as parent and metabolites),"[8]; single oral dose of 100‐mg/100‐µCi, 6 healthy volunteers",49%
